Test results as given in ChEMBL document CHEMBL4004818, “Montagnuphilones A-G, Azaphilones from Montagnulaceae sp. DM0194, a Fungal Endophyte of Submerged Roots of Persicaria amphibia” (J Nat Prod, 2017).

Tests used:
[1] = Cytotoxicity against LPS-induced mouse RAW264.7 cells assessed as cell survival up to 100 uM by MTT assay relative to control; assay type: cell-based; settings: LPS-induced RAW264.7 cells, read-out: Survival
Outline: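 MTT viability assay on LPS-activated RAW264.7 cells, the same cells used for the NO assay; tested at concentrations up to 100 μM; triplicate experiments.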

[2] = test system: RAW264.7; experiment: Antiinflammatory activity in mouse RAW264.7 cells assessed as inhibition of LPS-induced nitric oxide production preincubated for 2 hrs followed by LPS stimulation measured after 18 hrs by Griess assay; assay type: functional, cell-based
Outline: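 LPS-activated RAW264.7 macrophages; nitric oxide production measured and IC50 derived; L-NAME as positive control; triplicate experiments.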

Cc1cc(O)cc(O)c1C(=O)O[C@@]1(C)C(=O)C2=C(C=C(/C=C/CO)OC2)C[C@H]1O
viability [1]: 90% | IC50 [2]: 9.2 µM

Cc1cc(O)cc(O)c1C(=O)O[C@@H]1CC2=C(CO[C@](O)(CCC(=O)O)C2)C(=O)[C@]1(C)O (relative stereo)
viability [1]: 90%

Cc1cc(O)cc(O)c1C(=O)O[C@@H]1CC2=C(CO[C@@](O)(CCCO)C2)C(=O)[C@]1(C)O (relative stereo)
viability [1]: 90%

Cc1cc(O)cc(O)c1C(=O)O[C@@H]1CC2=C(COC(/C=C/C(=O)O)=C2)C(=O)[C@]1(C)O (relative stereo)
viability [1]: 90%

Cc1cc(O)cc(O)c1C(=O)O[C@@H]1CC2=C(CO[C@](O)(CCCO)C2)C(=O)[C@]1(C)O (relative stereo)
viability [1]: 90% | IC50 [2]: 25.5 µM

Cc1cc(O)cc(O)c1C(=O)O[C@@H]1CC2=C(CO[C@@](O)(CCC(=O)O)C2)C(=O)[C@]1(C)O (relative stereo)
viability [1]: 90%

Cc1cc(O)cc(O)c1C(=O)O[C@@H]1CC2=C(COC(CCC(=O)O)=C2)C(=O)[C@]1(C)O (relative stereo)
viability [1]: 90% | IC50 [2]: 39.6 µM

COC(=O)[C@@H](N)CCCNC(=N)N[N+](=O)[O-] [L-NAME]
IC50 [2]: 30.6 µM
